Source: ChEMBL document CHEMBL4732057, “Design, synthesis and biological evaluation of second-generation benzoylpiperidine derivatives as reversible monoacylglycerol lipase (MAGL) inhibitors” (Eur J Med Chem, 2021)
Activity calls are given as the source filed them. The calls are words filed in the database; no cut-off is given here.

Experiments:
[1] = target: Cannabinoid receptor 1 (CB1) (Homo sapiens, UniProt P21554); assay: Displacement of [3H]CP55940 from human CB1 receptor at 10 uM incubated for 90 mins by radioligand binding assay; conditions: probe [3H]CP55940
In short: (§1)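 Membranes expressing hCB1 or hCB2 in 50 mM Tris-HCl, 2.5 mM EDTA, 5 mM MgCl2, 0.5% BSA, pH 7.4, incubated with compound and 0.5 nM [3H]CP55,940 for 90 min at 30 °C. Nonspecific binding with 10 µM […]; filtered and counted. Screening at 10 µM; two experiments in triplicate.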

[2] = target: T1, Monoacylglycerol lipase ABHD6 (Mus musculus) (UniProt Q8R2Y0); assay: Inhibition of ABHD6 in mouse brain membrane up to 30 uM preincubated for 25 mins followed by TAMRA-FP labeling addition and measured after 5 mins by competitive ABPP based analysis; assay type: cell membranes; conditions: dose microM <=30, time 30.0 min
T1 sequence (whole entry): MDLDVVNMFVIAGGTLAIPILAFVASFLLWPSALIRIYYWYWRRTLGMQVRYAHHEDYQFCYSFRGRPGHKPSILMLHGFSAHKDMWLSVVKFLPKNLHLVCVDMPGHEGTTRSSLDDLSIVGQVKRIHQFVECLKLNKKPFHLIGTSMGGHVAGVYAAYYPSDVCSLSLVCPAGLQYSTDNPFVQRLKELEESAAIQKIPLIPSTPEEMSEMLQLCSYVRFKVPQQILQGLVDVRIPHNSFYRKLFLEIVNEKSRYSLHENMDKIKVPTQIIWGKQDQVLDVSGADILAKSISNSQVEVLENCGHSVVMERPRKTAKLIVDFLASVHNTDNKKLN
In short: (§2)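 Mouse brain membranes, 4 mg/mL in PBS, preincubated 25 min at 25 °C with compound at 10 µM or a range of concentrations. Labelled 5 min with TAMRA-FP at 125 nM final. Proteins resolved on 11% SDS-PAGE and scanned for fluorescence.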

MDA-MB-231 = assay: Antiproliferative activity against human MDA-MB-231 cells as reduction in cell growth measured after 96 hrs by Celltiter-glo luminescent assay; assay type: functional, cell-based; conditions: MDA-MB-231, 96 h
In short: (§3)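 Cell lines kept at 37 °C, 5% CO2; 5 × 10^2 cells per well, compound added the day after seeding at 200 to 0.02 µM. Viability read after 96 h by CellTiter-Glo luminescence. IC50 from logistic dose-response curves, in triplicate; error bars are SD.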

Caov-3 cell line = assay: Antiproliferative activity against human CAOV3 cells as reduction in cell growth measured after 96 hrs by Celltiter-glo luminescent assay; assay type: functional, cell-based; conditions: Caov-3, 96 h; in short: as §3
OVCAR-3 = assay: Antiproliferative activity against human OVCAR3 cells as reduction in cell growth measured after 96 hrs by Celltiter-glo luminescent assay; assay type: functional, cell-based; conditions: OVCAR-3, 96 h; in short: as §3
SK-OV-3 = assay: Antiproliferative activity against human SKOV3 cells as reduction in cell growth measured after 96 hrs by Celltiter-glo luminescent assay; assay type: functional, cell-based; conditions: SK-OV-3, 96 h; in short: as §3
Cannabinoid receptor 1 = Cannabinoid receptor 1 (Homo sapiens, UniProt P21554); assay: Displacement of [3H]CP55940 from human CB1 receptor incubated for 90 mins by radioligand binding assay; in short: as §1
Cannabinoid receptor 2 = Cannabinoid receptor 2 (Homo sapiens, UniProt P34972); assay: Displacement of [3H]CP55940 from human CB2 receptor incubated for 90 mins by radioligand binding assay; in short: as §1
[3] = target: T2, Monoacylglycerol lipase ABHD6 (Homo sapiens) (UniProt Q9BV23); assay: Inhibition of human ABHD6 expressed in HEK293 cells using [3H]2-OG as substrate at 10 uM preincubated for 30 mins followed by substrate addition and measured after 5 mins by liquid scintillation spectroscopy; assay type: cell-based; conditions: time 35.0 min
T2 sequence (whole entry): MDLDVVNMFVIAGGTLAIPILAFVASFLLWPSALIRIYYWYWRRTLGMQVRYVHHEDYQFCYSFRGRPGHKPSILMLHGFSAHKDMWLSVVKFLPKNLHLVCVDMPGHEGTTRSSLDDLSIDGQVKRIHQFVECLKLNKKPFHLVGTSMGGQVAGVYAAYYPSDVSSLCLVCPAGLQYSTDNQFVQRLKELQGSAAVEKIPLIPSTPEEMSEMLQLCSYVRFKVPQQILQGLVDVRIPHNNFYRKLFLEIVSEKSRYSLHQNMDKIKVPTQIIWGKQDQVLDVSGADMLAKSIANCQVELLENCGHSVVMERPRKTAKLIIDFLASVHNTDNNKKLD
In short: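 Homogenate (40 µg) of HEK293 cells stably transfected with human ABHD6 or ABHD12, preincubated with compound 30 min at 37 °C in […], 0.1% BSA, pH 7.6. 2-OG 10 µM added for 5 min at 37 °C. Stopped with CHCl3:MeOH; aqueous tritium counted; blanks and nontransfected HEK293 hydrolysis subtracted. Screening at 10 µM.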

[4] = target: T3, Monoglyceride lipase (Mus musculus) (UniProt O35678); assay: Inhibition of MAGL in mouse brain membrane preincubated for 25 mins followed by TAMRA-FP labeling addition and measured after 5 mins by competitive ABPP based analysis; assay type: cell membranes; conditions: time 30.0 min; in short: as §2
T3 sequence (whole entry): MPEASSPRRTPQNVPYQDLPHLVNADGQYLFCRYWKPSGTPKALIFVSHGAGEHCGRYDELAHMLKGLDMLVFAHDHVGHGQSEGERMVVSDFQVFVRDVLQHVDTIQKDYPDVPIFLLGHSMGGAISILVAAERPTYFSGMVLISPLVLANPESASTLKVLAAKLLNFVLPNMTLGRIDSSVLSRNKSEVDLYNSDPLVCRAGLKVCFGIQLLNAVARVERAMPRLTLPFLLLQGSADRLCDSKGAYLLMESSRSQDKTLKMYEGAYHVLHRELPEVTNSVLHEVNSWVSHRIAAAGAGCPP

[5] = target: T4, Lysophosphatidylserine lipase ABHD12 (Mus musculus) (UniProt Q99LR1); assay: Inhibition of ABHD12 in mouse brain membrane up to 30 uM preincubated for 25 mins followed by TAMRA-FP labeling addition and measured after 5 mins by competitive ABPP based analysis; assay type: cell membranes; conditions: dose microM <=30, time 30.0 min; in short: as §2
T4 sequence (whole entry): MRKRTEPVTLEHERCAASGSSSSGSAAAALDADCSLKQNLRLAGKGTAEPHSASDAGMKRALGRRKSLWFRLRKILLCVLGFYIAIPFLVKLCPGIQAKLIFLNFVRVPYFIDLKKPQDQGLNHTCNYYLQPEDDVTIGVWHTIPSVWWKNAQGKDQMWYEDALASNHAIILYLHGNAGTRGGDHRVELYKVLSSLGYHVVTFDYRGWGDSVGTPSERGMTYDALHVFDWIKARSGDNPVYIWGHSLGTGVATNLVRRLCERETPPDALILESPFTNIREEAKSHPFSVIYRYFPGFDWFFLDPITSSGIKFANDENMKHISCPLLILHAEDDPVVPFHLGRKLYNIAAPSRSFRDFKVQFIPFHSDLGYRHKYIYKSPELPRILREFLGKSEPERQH

Cannabinoid receptor 1 (CB1), sequence (P21554 whole entry): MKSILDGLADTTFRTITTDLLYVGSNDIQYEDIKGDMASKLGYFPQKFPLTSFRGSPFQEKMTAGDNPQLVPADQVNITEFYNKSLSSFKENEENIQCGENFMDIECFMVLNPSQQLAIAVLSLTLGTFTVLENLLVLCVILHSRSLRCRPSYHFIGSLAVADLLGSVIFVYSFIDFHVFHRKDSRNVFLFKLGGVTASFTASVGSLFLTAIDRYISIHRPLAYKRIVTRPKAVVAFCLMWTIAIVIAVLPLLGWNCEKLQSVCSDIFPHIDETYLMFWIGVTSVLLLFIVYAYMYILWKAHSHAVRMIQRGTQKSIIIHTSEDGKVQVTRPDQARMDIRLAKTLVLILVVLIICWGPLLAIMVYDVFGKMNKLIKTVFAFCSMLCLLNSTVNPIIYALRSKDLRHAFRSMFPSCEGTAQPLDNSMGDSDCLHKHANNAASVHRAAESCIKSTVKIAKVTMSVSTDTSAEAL
Cannabinoid receptor 1, sequence (P21554 whole entry): as above
Cannabinoid receptor 2, sequence (P34972 whole entry): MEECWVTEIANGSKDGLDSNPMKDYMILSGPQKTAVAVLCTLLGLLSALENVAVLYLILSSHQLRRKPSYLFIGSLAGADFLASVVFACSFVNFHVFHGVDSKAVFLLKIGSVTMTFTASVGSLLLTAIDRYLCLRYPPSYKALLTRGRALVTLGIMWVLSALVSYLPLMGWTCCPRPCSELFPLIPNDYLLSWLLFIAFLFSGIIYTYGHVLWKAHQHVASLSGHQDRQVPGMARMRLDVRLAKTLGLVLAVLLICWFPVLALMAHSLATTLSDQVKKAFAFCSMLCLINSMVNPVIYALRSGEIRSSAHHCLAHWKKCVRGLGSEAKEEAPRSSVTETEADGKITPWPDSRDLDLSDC

SMILES | inhibition at 1.5 h, 10 µM [1] | inhibition [2] | IC50 (MDA-MB-231) | IC50 (Caov-3 cell line) | IC50 (OVCAR-3) | IC50 (SK-OV-3) | IC50 (Cannabinoid receptor 1) | IC50 (Cannabinoid receptor 2) | inhibition [3] | inhibition [4] | inhibition [5]
O=C(c1ccc(Sc2ccccc2)cc1)C1CCN(C(=O)c2cc(O)c(F)cc2F)CC1 | < 10% | inactive | 63 µM | 42 µM | > 100 µM | 11 µM | > 10 µM | > 10 µM | 18% | Dose-dependent effect | inactive
O=C(c1ccc(Sc2ccccc2)cc1)C1CCN(C(=O)c2cc(O)ccc2F)CC1 | < 10% | inactive | 43 µM | 34 µM | > 100 µM | 4.6 µM | > 10 µM | > 10 µM | 40% | Dose-dependent effect | inactive
O=C(c1ccc(Cc2ccccc2)cc1)C1CCN(C(=O)c2cc(O)c(F)cc2F)CC1 | < 10% | inactive | 65 µM | 44 µM | > 100 µM | 12 µM | > 10 µM | > 10 µM | 10% | Dose-dependent effect | inactive
O=C(c1ccc(Cc2ccccc2)cc1)C1CCN(C(=O)c2cc(O)ccc2F)CC1 | < 10% | inactive | 25 µM | 70 µM | 20.7 µM | 8 µM | > 10 µM | > 10 µM | 21% | Dose-dependent effect | inactive
